Experiments:
[1] = biological target: Probable G-protein coupled receptor 34 (Mus musculus, UniProt Q9R1K6); experiment: Agonist activity at mouse GPR34 expressed in HEK293 cells co-transfected with AP-TGFalpha/Galphaq/i1 assessed as induction of ectodomain shedding of membrane bound AP-TGFalpha after 1 hr by p-NPP substrate based microplate reader analysis
Outline: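 HEK293 cells transiently transfected with AP-TGFα, chimeric Gα and mouse GPR34 vectors, then treated with compound. Empty-vector cells (AP-TGFα plus chimeric Gα) served as background. Receptor-specific AP-TGFα release was taken after subtracting that background, and concentration-response curves gave EC50 and Emax. Mean and SEM of 3−8 independent experiments.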

[2] = biological target: Putative P2Y purinoceptor 10 (Mus musculus, UniProt Q8BFU7); experiment: Agonist activity at mouse P2Y10 expressed in HEK293 cells co-transfected with AP-TGFalpha/Galphaq/i1 assessed as induction of ectodomain shedding of membrane bound AP-TGFalpha after 1 hr by p-NPP substrate based microplate reader analysis
Sequence of Putative P2Y purinoceptor 10 (Q8BFU7 whole entry, the tested form may be a part): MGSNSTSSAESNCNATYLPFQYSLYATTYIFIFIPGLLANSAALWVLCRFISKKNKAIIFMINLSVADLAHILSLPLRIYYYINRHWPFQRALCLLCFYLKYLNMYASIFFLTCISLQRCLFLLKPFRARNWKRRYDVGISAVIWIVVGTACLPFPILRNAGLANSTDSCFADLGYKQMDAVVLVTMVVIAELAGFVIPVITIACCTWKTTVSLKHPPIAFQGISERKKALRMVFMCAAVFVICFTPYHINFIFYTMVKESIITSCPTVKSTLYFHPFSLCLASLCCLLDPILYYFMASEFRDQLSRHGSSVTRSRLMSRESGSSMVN
Outline: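 Run the same way as the GPR34 shedding assay, but with a mouse P2Y10 expression vector in HEK293 cells alongside AP-TGFα and chimeric Gα. Receptor-specific AP-TGFα release was found by subtracting the empty-vector background. EC50 and Emax came from concentration-response curves. Mean and SEM of 3−8 independent experiments.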

[3] = biological target: G protein-coupled receptor 34a (Danio rerio, UniProt Q6XCC7); experiment: Agonist activity at zebrafish GPR34 type a expressed in HEK293 cells co-transfected with AP-TGFalpha/Galphaq/i1 assessed as induction of ectodomain shedding of membrane bound AP-TGFalpha after 1 hr by p-NPP substrate based microplate reader analysis
Sequence of G protein-coupled receptor 34a (Q6XCC7 1-389): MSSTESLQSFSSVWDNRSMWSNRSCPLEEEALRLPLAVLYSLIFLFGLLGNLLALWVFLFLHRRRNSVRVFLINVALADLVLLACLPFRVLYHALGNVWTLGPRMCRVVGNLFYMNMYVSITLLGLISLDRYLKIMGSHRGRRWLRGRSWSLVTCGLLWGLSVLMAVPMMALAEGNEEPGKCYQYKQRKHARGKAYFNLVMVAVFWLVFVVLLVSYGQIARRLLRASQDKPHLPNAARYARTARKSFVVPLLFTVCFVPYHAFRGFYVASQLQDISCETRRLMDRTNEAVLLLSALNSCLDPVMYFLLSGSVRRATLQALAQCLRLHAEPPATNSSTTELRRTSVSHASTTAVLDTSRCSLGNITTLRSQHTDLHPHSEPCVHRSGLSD

Sequence of Probable G-protein coupled receptor 34 (Q9R1K6 whole entry, the tested form may be a part): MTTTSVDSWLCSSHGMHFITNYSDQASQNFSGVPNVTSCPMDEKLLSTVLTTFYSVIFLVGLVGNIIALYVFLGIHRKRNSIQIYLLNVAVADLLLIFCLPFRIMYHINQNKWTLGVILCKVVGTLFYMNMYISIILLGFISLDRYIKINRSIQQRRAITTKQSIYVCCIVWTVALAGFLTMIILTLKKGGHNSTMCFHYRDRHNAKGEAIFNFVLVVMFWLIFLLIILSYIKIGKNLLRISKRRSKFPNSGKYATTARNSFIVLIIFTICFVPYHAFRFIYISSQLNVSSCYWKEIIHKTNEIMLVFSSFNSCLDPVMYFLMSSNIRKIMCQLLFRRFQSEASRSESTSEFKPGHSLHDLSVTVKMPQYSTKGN

Compound: CCCCCCCC/C=C\CCCCCCCC(=O)OCCOP(=O)(O)OC[C@H](N)C(=O)O
- EC50 [1]: > 3.16 µM

Compound: CCCCCCCC/C=C\CCCCCCCC(=O)O[C@@H](C)COP(=O)(O)OC[C@H](N)C(=O)O
- EC50 [1]: > 3.16 µM

Compound: CCCCCCCC/C=C\CCCCCCCC(=O)OC[C@@H](COC)OP(=O)(O)OC[C@H](N)C(=O)O
- EC50 [2]: > 3.16 µM

Compound: CCCCCCCC/C=C\CCCCCCCC(=O)OC[C@H](COC)OP(=O)(O)OC[C@H](N)C(=O)O
- EC50 [2]: > 3.16 µM

Compound: CCCCCCCC/C=C\CCCCCCCC(=O)OC[C@@H](COCC)OP(=O)(O)OC[C@H](N)C(=O)O
- EC50 [2]: > 3.16 µM

Compound: CCCCCCCC/C=C\CCCCCCCC(=O)OC[C@@H](COCCC)OP(=O)(O)OC[C@H](N)C(=O)O
- EC50 [2]: > 3.16 µM

Compound: COC[C@H](COC(=O)CCc1ccccc1OCc1cccc(Oc2ccccc2)c1)OP(=O)(O)OC[C@H](N)C(=O)O
- EC50 [2]: > 3.16 µM

Compound: CCOC[C@H](COC(=O)CCc1ccccc1OCc1cccc(Oc2ccccc2)c1)OP(=O)(O)OC[C@H](N)C(=O)O
- EC50 [2]: > 3.16 µM
- EC50 [3]: > 3.16 µM

Compound: CCCCCCCCCCCOc1ccccc1CCC(=O)O[C@H]1CCOC[C@H]1OP(=O)(O)OC[C@H](N)C(=O)O
- EC50 [1]: > 3.16 µM

Compound: CCCCCCCCCCCOc1ccccc1CCC(=O)O[C@H]1COCC[C@@H]1OP(=O)(O)OC[C@H](N)C(=O)O
- EC50 [1]: > 3.16 µM
